Data on 25 molecules can be found in ChEMBL document CHEMBL1157595, “Synthesis and biological evaluation of botulinum neurotoxin a protease inhibitors” (J Med Chem, 2010).

Calls of active or inactive are those of the source. The rule behind the calls is not given here.

For experiment [1], the target named is T1, Botulinum neurotoxin type A (Clostridium botulinum, UniProt P0DPI0). Nature of the experiment: Inhibition of Clostridium botulinum toxin BoNT/A light chain by FRET assay. An outline of the steps:
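Recombinant BoNT/A light chain was assayed by FRET substrate cleavage in 50 mM HEPES–0.05% Tween, pH 7.4. Reactions were stopped with acetic acid (0.5% final), and cleaved substrate fluorescence was read at 485 nm after excitation at 398 nm.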

Another experiment has as its target T2, Lethal factor (Bacillus anthracis, UniProt P15917).
T2 sequence (P15917 whole entry): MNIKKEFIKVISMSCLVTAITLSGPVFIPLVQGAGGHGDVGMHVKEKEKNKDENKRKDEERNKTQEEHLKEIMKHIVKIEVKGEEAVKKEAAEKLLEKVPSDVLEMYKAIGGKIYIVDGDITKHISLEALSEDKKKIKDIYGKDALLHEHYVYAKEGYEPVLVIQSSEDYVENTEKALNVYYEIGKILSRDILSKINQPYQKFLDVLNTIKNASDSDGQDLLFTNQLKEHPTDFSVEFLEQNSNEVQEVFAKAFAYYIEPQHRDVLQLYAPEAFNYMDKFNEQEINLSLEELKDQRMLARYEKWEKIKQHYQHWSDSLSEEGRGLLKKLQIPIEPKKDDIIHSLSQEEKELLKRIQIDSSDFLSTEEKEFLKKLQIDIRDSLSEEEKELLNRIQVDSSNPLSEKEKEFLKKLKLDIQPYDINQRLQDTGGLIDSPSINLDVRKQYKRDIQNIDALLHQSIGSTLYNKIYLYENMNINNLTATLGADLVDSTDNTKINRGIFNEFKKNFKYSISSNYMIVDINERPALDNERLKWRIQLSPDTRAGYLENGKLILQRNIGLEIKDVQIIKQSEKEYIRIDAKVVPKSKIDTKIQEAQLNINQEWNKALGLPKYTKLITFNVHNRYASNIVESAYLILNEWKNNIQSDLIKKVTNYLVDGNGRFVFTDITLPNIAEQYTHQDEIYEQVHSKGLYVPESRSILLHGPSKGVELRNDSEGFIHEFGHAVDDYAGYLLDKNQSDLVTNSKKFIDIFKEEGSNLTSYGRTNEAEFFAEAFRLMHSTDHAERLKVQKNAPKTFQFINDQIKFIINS
Nature of the experiment: Inhibition of Bacillus anthracis anthrax lethal factor by FRET assay.

In experiment [2] the target is T1, Botulinum neurotoxin type A. Nature of the experiment: Inhibition of Clostridium botulinum toxin BoNT/A light chain.
For experiment [3] the target is unchanged. Kind of experiment: Inhibition of Clostridium botulinum toxin BoNT/A light chain by HPLC-based assay. A digest of the protocol:
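Secondary HPLC-based cleavage assay with recombinant BoNT/A light chain, used to confirm FRET data. Values are the average of two experiments with variation under 10%.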

Experiment [4] can be described thus: Selectivity ratio of IC50 for Bacillus anthracis anthrax lethal factor to IC50 for Clostridium botulinum toxin BoNT/A light chain.
The target in experiment [5] is T3, Botulinum neurotoxin type B (Clostridium botulinum) (UniProt P10844).
T3 sequence (whole entry): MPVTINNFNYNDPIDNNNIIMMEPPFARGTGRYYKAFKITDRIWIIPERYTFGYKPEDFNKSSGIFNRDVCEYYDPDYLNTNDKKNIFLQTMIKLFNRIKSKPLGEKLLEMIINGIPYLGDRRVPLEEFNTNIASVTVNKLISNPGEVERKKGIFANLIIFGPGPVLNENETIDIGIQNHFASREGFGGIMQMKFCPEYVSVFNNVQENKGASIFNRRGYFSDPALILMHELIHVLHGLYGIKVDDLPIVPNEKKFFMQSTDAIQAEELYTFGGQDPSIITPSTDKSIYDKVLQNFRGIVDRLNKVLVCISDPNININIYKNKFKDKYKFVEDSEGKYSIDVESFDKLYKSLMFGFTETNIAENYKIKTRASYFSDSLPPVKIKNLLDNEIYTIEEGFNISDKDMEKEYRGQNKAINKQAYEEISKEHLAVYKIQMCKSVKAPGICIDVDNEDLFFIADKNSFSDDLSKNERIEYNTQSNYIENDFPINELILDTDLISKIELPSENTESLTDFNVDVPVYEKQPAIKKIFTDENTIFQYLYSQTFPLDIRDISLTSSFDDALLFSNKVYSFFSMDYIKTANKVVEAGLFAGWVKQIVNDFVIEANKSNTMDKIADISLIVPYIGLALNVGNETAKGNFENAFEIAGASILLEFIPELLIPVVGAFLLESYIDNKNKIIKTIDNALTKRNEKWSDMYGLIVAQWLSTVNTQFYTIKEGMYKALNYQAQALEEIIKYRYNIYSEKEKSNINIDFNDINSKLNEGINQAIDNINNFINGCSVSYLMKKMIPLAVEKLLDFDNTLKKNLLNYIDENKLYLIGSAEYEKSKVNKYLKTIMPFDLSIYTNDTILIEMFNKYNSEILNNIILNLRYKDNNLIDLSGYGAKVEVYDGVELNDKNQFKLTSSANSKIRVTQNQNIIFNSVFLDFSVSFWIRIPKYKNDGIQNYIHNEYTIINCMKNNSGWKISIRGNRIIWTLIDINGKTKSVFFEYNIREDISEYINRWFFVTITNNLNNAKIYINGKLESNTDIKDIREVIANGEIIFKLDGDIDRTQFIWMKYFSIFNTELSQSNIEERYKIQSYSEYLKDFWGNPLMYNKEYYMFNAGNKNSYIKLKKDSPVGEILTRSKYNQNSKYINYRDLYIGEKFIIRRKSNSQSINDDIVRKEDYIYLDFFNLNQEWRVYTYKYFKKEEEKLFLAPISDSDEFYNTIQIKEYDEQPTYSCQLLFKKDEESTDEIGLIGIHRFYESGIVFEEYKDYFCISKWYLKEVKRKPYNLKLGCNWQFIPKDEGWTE
Kind of experiment: Inhibition of Clostridium botulinum toxin BoNT/B.

Experiment [6] has as its target T4, Interstitial collagenase (Homo sapiens) (UniProt P03956).
T4 sequence (whole entry): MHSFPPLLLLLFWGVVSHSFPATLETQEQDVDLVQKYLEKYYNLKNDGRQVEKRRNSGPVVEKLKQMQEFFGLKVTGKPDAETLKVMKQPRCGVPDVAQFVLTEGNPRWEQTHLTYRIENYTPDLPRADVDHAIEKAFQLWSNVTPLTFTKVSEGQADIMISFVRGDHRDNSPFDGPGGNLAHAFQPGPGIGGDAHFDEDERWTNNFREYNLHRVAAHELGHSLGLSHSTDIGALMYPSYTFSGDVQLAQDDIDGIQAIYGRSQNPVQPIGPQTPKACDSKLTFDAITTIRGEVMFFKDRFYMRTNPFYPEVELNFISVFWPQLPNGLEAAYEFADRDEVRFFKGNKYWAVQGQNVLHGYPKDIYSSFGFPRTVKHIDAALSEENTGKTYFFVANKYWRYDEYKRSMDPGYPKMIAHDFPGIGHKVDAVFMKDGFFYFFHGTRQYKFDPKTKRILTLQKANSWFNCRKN
Nature of the experiment: Inhibition of human MMP1.

Experiment [7] concerns the target Matrix metalloproteinase-9 (Homo sapiens) (UniProt P14780). Nature of the experiment: Inhibition of human MMP9.
Experiment [8] deals with Botulinum neurotoxin type A (Clostridium botulinum) (UniProt P0DPI0). The following applies: 20 uM.
Chain of Botulinum neurotoxin type A (Clostridium botulinum) (P0DPI0 2-448 limits assumed): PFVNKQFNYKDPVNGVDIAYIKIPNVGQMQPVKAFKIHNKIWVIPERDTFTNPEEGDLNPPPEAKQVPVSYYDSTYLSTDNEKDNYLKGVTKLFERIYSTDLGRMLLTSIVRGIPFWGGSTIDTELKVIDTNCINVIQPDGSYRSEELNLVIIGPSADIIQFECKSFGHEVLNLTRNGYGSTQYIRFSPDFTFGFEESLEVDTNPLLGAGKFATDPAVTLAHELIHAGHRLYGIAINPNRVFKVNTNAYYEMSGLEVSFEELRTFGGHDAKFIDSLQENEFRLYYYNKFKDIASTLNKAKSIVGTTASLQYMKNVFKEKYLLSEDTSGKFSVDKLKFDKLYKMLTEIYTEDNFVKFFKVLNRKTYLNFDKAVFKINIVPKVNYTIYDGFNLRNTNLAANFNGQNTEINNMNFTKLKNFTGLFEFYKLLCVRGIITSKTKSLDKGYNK

T1 sequence (P0DPI0 2-448 limits assumed): as above
Chain of Matrix metalloproteinase-9 (Homo sapiens) (P14780 whole entry): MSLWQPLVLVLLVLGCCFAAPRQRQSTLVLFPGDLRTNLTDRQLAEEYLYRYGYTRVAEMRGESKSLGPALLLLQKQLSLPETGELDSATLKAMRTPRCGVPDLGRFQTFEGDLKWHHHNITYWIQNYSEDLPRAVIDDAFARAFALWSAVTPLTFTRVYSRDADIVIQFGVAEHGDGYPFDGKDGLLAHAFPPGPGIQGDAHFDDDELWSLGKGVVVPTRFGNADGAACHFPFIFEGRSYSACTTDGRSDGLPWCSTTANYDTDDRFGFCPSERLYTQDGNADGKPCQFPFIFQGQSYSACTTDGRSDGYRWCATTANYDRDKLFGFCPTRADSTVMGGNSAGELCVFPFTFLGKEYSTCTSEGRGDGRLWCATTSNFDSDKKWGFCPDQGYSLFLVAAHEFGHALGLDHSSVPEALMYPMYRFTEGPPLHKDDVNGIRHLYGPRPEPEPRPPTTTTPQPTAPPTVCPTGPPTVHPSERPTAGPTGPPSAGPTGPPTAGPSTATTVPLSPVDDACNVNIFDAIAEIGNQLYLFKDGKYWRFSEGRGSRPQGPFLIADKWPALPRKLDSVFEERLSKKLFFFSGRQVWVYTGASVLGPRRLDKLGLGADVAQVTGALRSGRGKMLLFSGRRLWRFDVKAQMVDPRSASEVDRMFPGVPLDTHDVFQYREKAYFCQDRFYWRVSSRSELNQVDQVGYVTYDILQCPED

Consider `c1cc(C2=NCCCN2)ccc1Oc1ccc(-c2cc3ccc(C4=NCCCN4)cc3s2)cc1`, for which the results for the IC50 (in experiment [1]; at Lethal factor) were 54 µM and over 100 µM, respectively.
As for `NC(=O)c1ccc(Oc2ccc(-c3cc4ccc(C(N)=O)cc4[nH]3)cc2)cc1`, the IC50 (in experiment [1]; at Lethal factor) was over 100 µM each time.
As for `CCOc1ccc(C(Nc2cccnc2)c2cc(Cl)c3cccnc3c2O)cc1` (configuration not stated), inhibition in experiment [2] was half-maximal at 500 nM (IC50).
As to `N#Cc1ccc(Oc2ccc(-c3cc4ccc(C5=NCCN5)cc4[nH]3)cc2)c(Cl)c1`, the IC50 was 30 µM in [1] and over 100 µM against Lethal factor.
Turning to `c1cc(C2=NCCN2)ccc1Oc1ccc(-c2nc3ccc(C4=NCCN4)cc3[nH]2)cc1`, 24.5 µM corresponded to half-maximal inhibition in experiment [1] (IC50).
As to `c1cc(-c2cc3ccc(C4=NCCCN4)cc3[nH]2)ccc1C1=NCCCN1`, the IC50 (in [1]; against Lethal factor) was over 100 µM in each case.
As to `c1cc(C2=NCCCN2)ccc1Oc1ccc(-c2nc3ccc(C4=NCCCN4)cc3[nH]2)cc1`, the IC50 in [1] came to 28 µM; in [3] it was 41 µM.
Regarding `Clc1ccc(Oc2ccc(-c3cc4ccc(C5=NCCN5)cc4[nH]3)cc2)c(Cl)c1`, the IC50 in [1] is over 25 µM; in experiment [3], 52 µM; against Lethal factor, over 100 µM.
Regarding `c1cc(C2=NCCN2)ccc1Oc1ccc(-c2cc3ccc(C4=NCCN4)cc3[nH]2)cc1`, the IC50 in [1] is 12.5 µM; in experiment [3] it was 9.4 µM; against Lethal factor, 43 µM.
With `N#Cc1ccc(Oc2ccc(-c3cc4ccc(C#N)cc4[nH]3)cc2)c(Cl)c1`, in experiment [1], the IC50 was over 100 µM.
As for `c1cc(C2=NCCCN2)ccc1Oc1ccc(-c2cc3ccc(C4=NCCCN4)cc3[nH]2)nc1`, the IC50 in experiment [1] was 67 µM; in experiment [3], over 100 µM; against Lethal factor, over 100 µM.
Regarding `c1cc(C2=NCCN2)ccc1Oc1ccc(-c2cc3ccc(C4=NCCN4)cc3s2)cc1`, the results for the IC50 (in experiment [1]; in experiment [3]; at Lethal factor) were 7.1 µM, 25 µM and 18 µM, respectively.
Take `OC1CN=C(c2ccc(Oc3ccc(-c4cc5ccc(C6=NCC(O)CN6)cc5[nH]4)cc3)cc2)NC1` (configuration not stated): the IC50 in experiment [1] is 7.3 µM; against Lethal factor, over 100 µM. In addition, the Ratio IC50 in experiment [4] came out at 10.
In the case of `c1cc(-c2cc3ccc(C4=NCCN4)cc3[nH]2)ccc1C1=NCCN1`, the values for the IC50 (in experiment [1]; on Lethal factor) were 20 µM and 49 µM, respectively. Also, the inhibition result in experiment [5], in experiment [6] and in [7] was “inactive” throughout.
With `c1cc(-c2cc3ccc(C4=NCCN4)cc3s2)ccc1C1=NCCN1`, the IC50 in experiment [1] was 43 µM; at Lethal factor, over 100 µM.
As for `c1cc(C2=NCCN2)ccc1Oc1ccc(-c2cc3ccc(C4=NCCN4)cc3[nH]2)nc1`, the IC50 in experiment [1] is 69 µM; in experiment [3], over 100 µM; on Lethal factor it was 55 µM.
With `CN(C)CC/N=C(\N)c1ccc(Oc2ccc(-c3cc4ccc(/C(N)=N/CCN(C)C)cc4[nH]3)cc2)cc1`, the figures for the IC50 (in experiment [1]; in experiment [3]; against Lethal factor) were 2.5 µM, 4.4 µM and 28 µM, respectively. In addition, the Ratio IC50 in experiment [4] worked out at 10. Moreover, the inhibition entry in experiment [5], in experiment [6] and in experiment [7] was “inactive” throughout.
Consider `Clc1ccc2cc(-c3ccc(Oc4ccc(C5=NCCN5)cc4)cc3)[nH]c2c1`, for which the IC50 in experiment [1] is over 100 µM; on Lethal factor it was 51 µM.
Regarding `N#Cc1ccc(Oc2ccc(-c3cc4ccc(C#N)cc4[nH]3)cc2)cc1`, in [1], the IC50 was over 100 µM.
In the case of `c1cc(-c2cc3ccc(C4=NCCCN4)cc3s2)ccc1C1=NCCCN1`, the IC50 in experiment [1] was over 100 µM.
Take `N#Cc1ccc(Oc2ccc(-c3cc4ccc(C(=N)N)cc4[nH]3)cc2)cc1`: the concentration for half-maximal inhibition (IC50) in experiment [1] is over 25 µM; on Lethal factor, over 100 µM.
For `c1cc(C2=NCCCN2)ccc1Oc1ccc(-c2cc3ccc(C4=NCCCN4)cc3[nH]2)cc1`, the half-maximal inhibitory concentration (IC50) was 21 µM in [1], 43 µM in experiment [3] and over 100 µM against Lethal factor.
As for `NCCCCCCCNCCCCCCCNC(=O)c1cc(CCC(=O)NO)c(CCC(O)(c2ccccc2)c2ccccc2)[nH]1`, in experiment [2], the IC50 was under 1000 nM and the Ki was 760 nM.
On to `N#Cc1ccc(Oc2ccc(-c3cc4ccc(C#N)cc4[nH]3)nc2)cc1`, for which the IC50 (in [1]; against Lethal factor) was over 100 µM throughout.
`N=C(N)c1ccc(Oc2ccc(-c3cc4ccc(C(=N)N)cc4[nH]3)cc2)cc1`: the results for the half-inhibitory concentration (IC50) (in experiment [1]; in experiment [3]; on Lethal factor) were 11 µM, 17 µM and 35 µM, respectively. Moreover, the inhibition in experiment [8] stood at 75%.

A word on the IC50: it is the concentration at which inhibition is half-maximal. A low value points to higher potency. By inhibition is commonly meant how much of the control response was suppressed. In general, Ki refers to a dissociation constant, usually derived from enzyme kinetics or from competition with a known ligand. High values mean a looser hold on the target, low ones a stronger hold on the target.
